IC50, Activity and Survival data for 14 molecules are collected here from ChEMBL document CHEMBL1154756, “Synthesis of new chalcone derivatives containing acridinyl moiety with potential antimalarial activity” (Eur J Med Chem, 2010).

Activity calls are given as the source filed them. The rule behind the calls is not given here.

The test system of experiment [1] is Plasmodium falciparum. The experiment in a line: Antimalarial activity against chloroquine-resistant Plasmodium falciparum W2. It is filed as functional, organism-based.
The subject of experiment [2] is Plasmodium falciparum. In words: Antimalarial activity against chloroquine-sensitive Plasmodium falciparum NF54 assessed as inhibition of schizont maturation at 0.25 ug/ml after 36-40 hrs relative to control. Type of experiment: functional. On the set-up: scale not given: the % may be the effect or the level left.
For experiment [3], the system named is Plasmodium falciparum. In words: Antimalarial activity against chloroquine-sensitive Plasmodium falciparum NF54 assessed as inhibition of schizont maturation at 0.50 ug/ml after 36-40 hrs relative to control. It is filed as functional. On the set-up: scale not given: the % may be the effect or the level left.
Experiment [4] concerns Plasmodium falciparum. In words: Antimalarial activity against chloroquine-sensitive Plasmodium falciparum NF54 assessed as inhibition of schizont maturation at 0.125 ug/ml after 36-40 hrs relative to control. Type of experiment: functional. More on the design: scale not given: the % may be the effect or the level left.
Experiment [5] deals with Plasmodium falciparum. The experiment in a line: Antimalarial activity against chloroquine-sensitive Plasmodium falciparum NF54 assessed as inhibition of schizont maturation at 0.0625 ug/ml after 36-40 hrs relative to control. On the set-up: scale not given: the % may be the effect or the level left. Type of experiment: functional.
The test system of experiment [6] is Plasmodium yoelii. In words: Antimalarial activity against chloroquine-resistant Plasmodium yoelii N67 infected in Swiss mice (Mus musculus) assessed as suppression of parasitaemia at 50 mg/kg, intraperitoneal once daily for 4 consecutive days measured after 6 days. Type of experiment: functional, organism-based. On the set-up: dose 50 mg/kg.
For experiment [7], the system named is Plasmodium yoelii. In words: Antimalarial activity against chloroquine-resistant Plasmodium yoelii N67 infected in Swiss mice (Mus musculus) assessed as suppression of parasitaemia at 50 mg/kg, intraperitoneal once daily for 4 consecutive days measured after 4 days. It is filed as functional.
In experiment [8] the test system is Plasmodium falciparum. In words: Antimalarial activity against chloroquine-sensitive Plasmodium falciparum NF54 assessed as inhibition of schizont maturation at 10 ug/ml after 36-40 hrs relative to control. Type of experiment: functional. On the set-up: scale not given: the % may be the effect or the level left. Put shortly:
(§1)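 NF-54 cultures were kept in RPMI 1640 with 25 mM HEPES, 1% bicarbonate and 0.5% ALBUMAX-II. Wells held 3% haematocrit in medium with 10% FBS, and compound was added from a 5 mg/mL DMSO stock diluted in medium. Duplicates were incubated at 37 °C in CO2 for 36–40 h. Rings, trophozoites and schizonts were counted per 100 parasites on Giemsa smears, giving % maturation inhibition versus untreated control.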

Experiment [9] relates to Plasmodium falciparum. In words: Antimalarial activity against chloroquine-sensitive Plasmodium falciparum NF54 assessed as inhibition of schizont maturation at 2 ug/ml after 36-40 hrs relative to control. It is filed as functional. More on the design: scale not given: the % may be the effect or the level left. A digest of the protocol:
as §1

Experiment [10] relates to Plasmodium falciparum. The experiment in a line: Antimalarial activity against chloroquine-sensitive Plasmodium falciparum NF54 assessed as inhibition of schizont maturation at 50 ug/ml after 36-40 hrs relative to control. Type of experiment: functional. More on the design: scale not given: the % may be the effect or the level left. A digest of the protocol:
as §1

The test system of experiment [11] is Plasmodium yoelii. The experiment in a line: Antimalarial activity against chloroquine-resistant Plasmodium yoelii N67 infected in Swiss mice (Mus musculus) assessed as mean survival time at 50 mg/kg, intraperitoneal once daily for 4 consecutive days. It is filed as functional.
The test system of experiment [12] is Plasmodium falciparum. The experiment in a line: Antimalarial activity against chloroquine-sensitive Plasmodium falciparum NF54 assessed as inhibition of schizont maturation at 100 ug/ml after 36-40 hrs relative to control. Type of experiment: functional. More on the design: scale not given: the % may be the effect or the level left. Put shortly:
as §1

For experiment [13], the system named is Plasmodium falciparum. In words: Antimalarial activity against chloroquine-sensitive Plasmodium falciparum NF54 assessed as inhibition of schizont maturation at 0.4 ug/ml after 36-40 hrs relative to control. It is filed as functional. On the set-up: scale not given: the % may be the effect or the level left. A digest of the protocol:
as §1

Experiment [14] deals with Plasmodium falciparum. In words: Antimalarial activity against chloroquine-sensitive Plasmodium falciparum NF54 assessed as inhibition of schizont maturation at 0.08 ug/ml after 36-40 hrs relative to control. On the set-up: scale not given: the % may be the effect or the level left. It is filed as functional. A digest of the protocol:
as §1

Experiment [15] has as its system Plasmodium falciparum. In words: Antimalarial activity against chloroquine-sensitive Plasmodium falciparum NF54 assessed as inhibition of schizont maturation. Type of experiment: functional. More on the design: scale not given: the % may be the effect or the level left. A digest of the protocol:
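P. falciparum NF-54 was grown in RPMI 1640 with 25 mM HEPES, 1% sodium bicarbonate and 0.5% ALBUMAX-II. The assay used 3% haematocrit in medium with 10% FBS, with a DMSO stock (5 mg/mL) diluted in medium to five-fold dilutions. Duplicate wells were incubated at 37 °C in CO2 for 36–40 h, then Giemsa smears were read. MIC was the concentration fully blocking maturation to schizonts.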

`CC(C)=CCc1cc(/C=C/C(=O)c2ccc(O)cc2O)ccc1O` [LICOAGROCHALCONE A]: in the experiment with Plasmodium falciparum [1], the IC50 was determined as 10.3 µM.
In the case of `CCN(CC)CCCC(C)Nc1ccnc2cc(Cl)ccc12` (stereo not given) [CHLOROQUINE], the Activity in the experiment on Plasmodium falciparum [2] came to 100%; in the experiment with Plasmodium falciparum [3], 100%; in the experiment on Plasmodium falciparum [4], 97.1%; with Plasmodium falciparum [5], 74.3%.
As for `COc1ccc(/C=C/C(=O)c2cccc(Nc3c4ccccc4nc4ccccc34)c2)cc1`, the outcome in the experiment with Plasmodium yoelii [6] was inactive. Also, the Activity in the experiment on Plasmodium yoelii [7] was 6.22%; in the experiment on Plasmodium falciparum [8], 100%; in the experiment on Plasmodium falciparum [9] it was 71.4%; with Plasmodium falciparum [10], 100%; in the experiment on Plasmodium falciparum [12], 100%; in the experiment on Plasmodium falciparum [13] it was 7.1%. Further, the Survival in the experiment on Plasmodium yoelii [11] amounted to 15.2 days.
Regarding `O=C(/C=C/c1ccccc1)c1cccc(Nc2c3ccccc3nc3ccccc23)c1`, the outcome in the experiment with Plasmodium yoelii [6] and in the experiment on Plasmodium yoelii [7] was inactive. The Activity in the experiment on Plasmodium falciparum [8] is reported as 100%; in the experiment on Plasmodium falciparum [9], 97.1%; in the experiment on Plasmodium falciparum [10], 100%; with Plasmodium falciparum [12], 100%; in the experiment with Plasmodium falciparum [13], 4.3%. The Survival in the experiment with Plasmodium yoelii [11] was 15.5 days.
With `O=C(/C=C/c1cccc([N+](=O)[O-])c1)c1ccc(Nc2c3ccccc3nc3ccccc23)cc1`, the Activity with Plasmodium falciparum [8] is reported as 100%; in the experiment on Plasmodium falciparum [9] it was 0%; with Plasmodium falciparum [10] it was 100%; in the experiment with Plasmodium falciparum [12] it was 100%.
In the case of `O=C(/C=C/C=C/c1ccccc1)c1ccc(Nc2c3ccccc3nc3ccccc23)cc1`, the Activity in the experiment with Plasmodium falciparum [8] turned out to be 100%; in the experiment with Plasmodium falciparum [9], 64.3%; in the experiment on Plasmodium falciparum [10], 100%; with Plasmodium falciparum [12], 100%; with Plasmodium falciparum [13], 0%.
As to `COc1ccc(/C=C/C(=O)c2ccc(Nc3c4ccccc4nc4ccccc34)cc2)cc1`, the outcome in the experiment on Plasmodium yoelii [6] and with Plasmodium yoelii [7] was inactive. Moreover, the Activity is 100% in the experiment with Plasmodium falciparum [8]; 85.7% with Plasmodium falciparum [9]; 100% in the experiment with Plasmodium falciparum [10]; 100% in the experiment with Plasmodium falciparum [12]; 14.3% with Plasmodium falciparum [14]; 71.4% in the experiment with Plasmodium falciparum [13]. Also, in the experiment on Plasmodium yoelii [11], the Survival is 10.67 days.
Regarding `Cc1ccc(/C=C/C(=O)c2ccc(Nc3c4ccccc4nc4ccccc34)cc2)cc1`, the Activity in the experiment with Plasmodium falciparum [8] was determined as 100%; in the experiment with Plasmodium falciparum [9], 42.8%; in the experiment with Plasmodium falciparum [10] it was 100%; with Plasmodium falciparum [12], 100%.
Turning to `O=C(/C=C/c1ccc(Cl)cc1)c1ccc(Nc2c3ccccc3nc3ccccc23)cc1`, the Activity is listed as 100% with Plasmodium falciparum [8], 0% with Plasmodium falciparum [9], 100% in the experiment on Plasmodium falciparum [10] and 100% in the experiment with Plasmodium falciparum [12].
As for `Cc1cccc(/C=C/C(=O)c2ccc(Nc3c4ccccc4nc4ccccc34)cc2)c1`, the Activity in the experiment with Plasmodium falciparum [8] stood at 100%; in the experiment on Plasmodium falciparum [9], 0%; in the experiment with Plasmodium falciparum [10], 100%; in the experiment on Plasmodium falciparum [12] it was 100%.
As to `O=C(/C=C/c1ccccc1)c1ccc(Nc2c3ccccc3nc3ccccc23)cc1`, the Activity in the experiment with Plasmodium falciparum [8] came to 100%; in the experiment on Plasmodium falciparum [9] it was 42.8%; in the experiment on Plasmodium falciparum [10], 100%; in the experiment on Plasmodium falciparum [12], 100%.
On to `COc1cc(/C=C/C(=O)c2ccc(Nc3c4ccccc4nc4ccccc34)cc2)cc(OC)c1OC`, for which the Activity is 100% in the experiment on Plasmodium falciparum [8]; 57.1% in the experiment with Plasmodium falciparum [9]; 100% in the experiment on Plasmodium falciparum [10]; 100% in the experiment on Plasmodium falciparum [12]; 5.7% in the experiment with Plasmodium falciparum [13].
Take `O=C(/C=C/c1ccc(Cl)cc1)c1cccc(Nc2c3ccccc3nc3ccccc23)c1`: the Activity in the experiment with Plasmodium falciparum [8] is on record as 100%; in the experiment with Plasmodium falciparum [9], 0%; in the experiment with Plasmodium falciparum [10], 100%; in the experiment on Plasmodium falciparum [12], 100%.
For the molecule `COc1cc(/C=C/C(=O)c2ccc(O)c(CC=C(C)C)c2O)ccc1O` [CROTAORIXIN], the Activity in the experiment on Plasmodium falciparum [15] amounted to 100%.

What is called IC50 is the concentration that gives 50% inhibition.
